# Results pooled from the literature.
Structure (SMILES),test system,conditions,endpoint,result
N#C[C@@]12C[C@@H]1[C@@H](n1cnc3c(N[C@@H](C4CCC4)C4CC4)nc(I)nc31)[C@H](O)[C@@H]2O,"male Wistar rat, plasma","oral, 10 mg/kg",AUC(0-inf),349 ng·h/mL
CC(C)Cc1ccc(C(C)C(=O)O)cc1 (stereo not drawn),PAMPA-BBB,pH 7.4,Papp,11.6 ×10⁻⁶ cm/s
CCCCCCCc1[nH]c2ccccc2c(=O)c1O,PAMPA,"40 µM, 5 h, pH 7.4",Papp,1.2 to 4 ×10⁻⁶ cm/s
O=C1CC[C@H](N2Cc3cc(N4CCN(CC5CCN(c6ccc([C@@H]7c8ccc(O)cc8CC[C@@H]7c7ccccc7)cc6)CC5)CC4)ccc3C2=O)C(=O)N1,"female Sprague-Dawley rat, plasma","intravenous, 5 mg/kg, fed",AUC(0-inf),11600 ng·h/mL
Cc1c(C(=O)O)ccc2c3n(nc12)[C@@H]1[C@H](C3)N(CC2CC2)[C@@]2(C(=O)Nc3cc(Cl)ccc32)[C@H]1c1cccc(Cl)c1F,"female minipig, plasma","oral, 2 mg/kg",Cmax,900 nM
CC(C)C[C@@H]1NC(=O)CN(C)C(=O)[C@H](Cc2ccccc2)NCC2=CC=C(CNC1=O)O2,PAMPA,"100 µM, 17 h, pH 6.4",Papp,1.3 ×10⁻⁶ cm/s
O=[N+]([O-])c1ccc2c(c1)S(=O)(=O)C=C2,PAMPA-BBB,pH 7.4,Papp,3.98 ×10⁻⁶ cm/s
CC(C)C[C@@H]1NC(=O)[C@H](C)NC(=O)[C@H](Cc2ccccc2)NCC2=CC=C(CN(C)C1=O)O2,PAMPA,"100 µM, 17 h, pH 6.4",Papp,1.9 ×10⁻⁶ cm/s
CC(C)NCC(O)COc1cccc2ccccc12 (stereo not drawn),PAMPA,"40 µM, 5 h, pH 7.4",Papp,14.3 ×10⁻⁶ cm/s
